# Screens as filed in PubChem BioAssay.
# TNAP act hiacc: activators of human TNAP at high phosphate acceptor concentration; AID 1136; P05186; activation factor at 20 µM; 200,000 tested, under 10 active; purified TNAP, CDP-star luminescence, 1 M DEA, 30 min; hits give high values; 0 = EDTA background, 1 = DMSO-only activity;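 active = activation factor at least 2 at 20 µM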
# Target sequence (P05186 whole entry, looked up): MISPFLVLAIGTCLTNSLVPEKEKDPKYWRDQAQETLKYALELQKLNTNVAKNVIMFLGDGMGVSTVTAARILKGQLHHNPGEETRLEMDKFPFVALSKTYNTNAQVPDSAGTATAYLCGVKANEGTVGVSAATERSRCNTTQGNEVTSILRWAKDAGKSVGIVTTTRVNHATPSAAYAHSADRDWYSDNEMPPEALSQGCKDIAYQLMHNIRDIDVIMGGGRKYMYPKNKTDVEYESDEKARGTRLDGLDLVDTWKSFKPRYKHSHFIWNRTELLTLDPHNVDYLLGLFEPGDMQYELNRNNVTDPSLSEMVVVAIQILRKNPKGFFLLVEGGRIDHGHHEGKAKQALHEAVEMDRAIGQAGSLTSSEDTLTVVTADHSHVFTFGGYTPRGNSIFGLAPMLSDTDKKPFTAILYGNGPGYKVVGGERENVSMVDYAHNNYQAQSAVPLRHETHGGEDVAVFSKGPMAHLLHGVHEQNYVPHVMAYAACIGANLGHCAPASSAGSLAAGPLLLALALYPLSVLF
#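 Test system – human TNAP · Doses – 20 µM single point · Incubation – 30 min, room temperature · Signal – luminescent substrate turnover signal · Read-out basis – activation factor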
# Arbovirus inh: arbovirus infection inhibition; 200,000 tested, 0.37% active; inhibition, % at 10 µM; arbovirus infection cell-based antiviral screen; in the data active = inhibition above about 30%
# PKD1 inh: blocks activity of human protein kinase D1. PKD1 kinase fluorescence polarization assay. inhibition, % (concentration not given with the values). 200,000 tested, 0.056% active. Q15139; in the data active = inhibition above about 50%
# TNAP inh no acc: blocks human TNAP activity with no phosphate acceptor present; P05186; purified TNAP, CDP-star luminescence, 30 min; inhibition, % at 20 µM; 200,000 tested, 0.26% active; AID 1012;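 active = tissue-nonspecific alkaline phosphatase inhibition above about 50% at 20 µM in the single-dose screen, limit read from the data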;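 also: 0% = DMSO negative control and 100% = EDTA positive control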
# TNAP inh hi DEA: inhibitors of human TNAP at high phosphate acceptor concentration | 200,000 tested, 0.03% active | purified TNAP, CDP-star luminescence, 1 M DEA | inhibition, % at 20 µM | P05186;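 active = over 50% inhibition of tissue-nonspecific alkaline phosphatase at 20 µM in the single-dose screen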;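 also: plate controls were DMSO wells for no effect and EDTA-quenched wells as full inhibition for full effect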
# * = called active by the depositor; · = not tested or not shown. Only some compounds are listed: those with a hit (about 0.72% of all), similar ones and a draw of the others.
SMILES,TNAP act hiacc,Arbovirus inh,PKD1 inh,TNAP inh no acc,TNAP inh hi DEA
Cc1ccc(-c2cc(C(=O)O)n[nH]2)s1,1,1,-2,77*,-1
COc1cc(/C=C/C(=O)Nc2nnc(C(C)(C)C)s2)cc(OC)c1OC,1,31*,-9,-1,0
COc1ccc(C(=O)Nc2ccccc2C(=O)O)cc1Cl,1,56*,-10,-5,2
COc1ccc2nc(NC(=O)CS(=O)(=O)Cc3ccccc3)sc2c1,1,7,-5,-4,3
Cc1ccc(S(=O)(=O)N2CCN(Cc3ccccc3C(F)(F)F)CC2)cc1,1,8,-3,-12,-4
FC(F)(F)c1cc(-c2cccs2)n[nH]1,1,3,-3,71*,-5
O=C(NCc1ccco1)C(c1ccc(F)cc1)N(C(=O)Cc1cccs1)c1cccnc1 (stereo not given),1,-2,-6,-4,0
N/C(=N\OC(=O)COc1ccc2ccccc2c1Br)c1ccncc1,1.1,-6,-2,-10,-6
NNC(=O)/C=C/c1ccc(Cl)cc1Cl,1.1,-8,-8,-7,-8
COc1cccc(-c2cc(C(=O)Nn3cnnc3)c3ccccc3n2)c1,1.1,38*,-5,-4,-9
Cc1cc(NC(=O)COC(=O)c2cccc(O)c2)no1,1,-1,-2,52*,-1
O=[N+]([O-])c1ccccc1NC(=S)N/N=C/c1ccc(O)c(O)c1,0.8,-11,10,85*,20
O=[N+]([O-])c1ccc(Nc2c3ccccc3nc3ccccc23)cc1,0.8,-34,67*,10,19
CCOc1cc(/C=N/n2cnnc2)ccc1OS(=O)(=O)c1ccc(C)cc1,1.1,-5,2,-8,-5
O=C(CSc1nc(-c2cccs2)cc(C(F)(F)F)n1)Nc1cc(OCC(F)(F)C(F)F)cc([N+](=O)[O-])c1,1,13,-6,-9,-4
O=C(CSc1n[nH]c(-c2ccccc2)n1)NCc1cccc(C(=O)O)c1,1,0,4,70*,-5
COc1cccc2c1C(=O)c1c(O)c3c(c(O)c1C2=O)C[C@@](O)(C(=O)CO)C[C@@H]3O[C@H]1C[C@H](N)[C@H](O)[C@H](C)O1,0.6,-27,75*,-20,37
CCOc1ccc(C(=O)OCC(=O)Nc2cc(C)on2)cc1OCC,1,-4,-5,-5,0
Nc1n[nH]c(-c2ccccc2[N+](=O)[O-])n1,1,1,-3,86*,2
O=C(O)c1cccc(CSc2ncccn2)c1,1,-5,-1,-15,-4
O=C(O)c1ccccc1Nc1ccccc1C(=O)O,1,6,7,5,1
CCNS(=O)(=O)c1ccc(NC(=S)NCC2CCCO2)cc1 (stereo not given),1,4,1,-8,-3
O=C(CSc1n[nH]c(-c2ccccc2)n1)NC(=O)NCc1ccco1,1.1,2,-1,63*,-7
Cc1ccccc1OCC(=O)Nc1ccc2c(c1)n(C)c(=O)n2C,1,4,4,-9,-4
COCCCNc1nc(-c2ccncc2)nc2ccccc12,1,33*,7,-14,-3
SMILES,TNAP act hiacc,Arbovirus inh,PKD1 inh,TNAP inh no acc,TNAP inh hi DEA
Cc1ccc2nc(SCC(=O)Nc3cccc(S(=O)(=O)N(C)C)c3)[nH]c2c1,1,1,5,-21,1
CCOc1cccc(/C=N/NC(=S)Nc2ccccc2[N+](=O)[O-])c1O,0.9,-19,4,-99,14
O=C(O)CCn1cc(/C=C/C(=O)c2ccc(Cl)cc2)c(-c2ccc(Br)cc2)n1,1,46*,-5,-12,-1
CCCCCC/C(C)=C1/SC(=S)NC1=O,1,16,-12,-6,1
NS(=O)(=O)c1cccc(NC(=O)CSc2nc3ccc(Cl)cc3[nH]2)c1,0.9,18,-6,67*,9
COc1ccc2c([N+](=O)[O-])c(Cl)[nH]c2c1,1,3,1,-8,2
Cc1ncc(CO)c(/C=N/NC(=O)c2cc(Br)ccc2O)c1O,1,23,-6,58*,4
COc1cccc(-c2nc(SCC(=O)Nc3nc(-c4ccccc4)c(C)s3)[nH]c(=O)c2C#N)c1,1,58*,-1,0,2
O=C(Oc1cccc(C(=S)N2CCOCC2)c1)c1cc([N+](=O)[O-])cc([N+](=O)[O-])c1,1.1,0,-10,-10,-8
CC(C)c1nc(SCC(=O)Nc2cccc(S(N)(=O)=O)c2)n[nH]1,1,1,5,57*,-2
C/C(CC(=O)Nc1ccccc1Br)=N\NC(=O)C(=O)N1CCCC1,1,1,3,66*,4
O=C(O)c1ccccc1Nc1ccc([N+](=O)[O-])cc1,0.8,37*,1,12,16
CCOC(=O)N1CCC(Nc2c(Nc3ccc(F)cc3)c(=O)c2=O)CC1,1,-5,-2,-4,-2
CC1Cc2ccccc2N1S(=O)(=O)c1cccc(C(=O)NCCCO)c1 (stereo not given),1,4,-4,-11,-4
CN(Cc1cccnc1)Cc1cn(Cc2ccccc2)nc1-c1ccc2c(c1)OCO2,1,-4,-11,1,-2
O=C(CSc1n[nH]c(-c2ccccc2)n1)Nc1ncccn1,1,-4,32,36,0
Nc1nc(SCC(=O)Nc2cccc(S(=O)(=O)N3CCCCCC3)c2)n[nH]1,1,-2,3,-44,-2
CCCCC(=O)Nc1cc(C(=O)NCCc2ccccc2)ccc1Cl,1,-7,7,-11,-3
Cc1ccc2nc(SCC(=O)c3c(C)[nH]c4ccccc34)[nH]c2c1,1,-3,-4,-45,1
Cc1ccc(-c2nc(N=Nc3ccc(O)cc3)n[nH]2)cc1,0.7,-32,-1,68*,33
Cc1cccc(NC(=O)c2ccc(COc3cccc4ccccc34)o2)n1,1,-34,-12,-3,-1
COc1ccc(-c2nc(N=Nc3ccc(O)cc3)n[nH]2)cc1,0.7,-27,-5,74*,29
CC(=O)c1ccc(OCC(=O)NCc2ccc(F)cc2)cc1,1,6,3,-15,-4
Cc1cc(NS(=O)(=O)c2ccc(Nc3nc(-c4sc(C)nc4C)cs3)cc2)no1,1,5,3,-18,-3
C/C(C/C(C)=C1/SC(=S)NC1=O)=C1\SC(=S)NC1=O,1,33*,0,-143,-1
SMILES,TNAP act hiacc,Arbovirus inh,PKD1 inh,TNAP inh no acc,TNAP inh hi DEA
COC(=O)c1c(NC(=O)C2C3CCC(O3)C2C(=O)O)sc2c1CCCCCC2 (stereo not given),1,11,-7,-3,-3
Cc1cccc(N=C2NC(=O)/C(=C3/C(=O)N(C)c4ccccc43)S2)c1C,0.9,43*,-12,0,8
CCOC(=O)c1c(O)c2c(n(Cc3ccco3)c1=O)CCCC2,1.1,31*,-2,-12,-7
COc1cc(/C=C2\SC(c3ccc(C)cc3)=NC2=O)cc(OC)c1OC,0.9,-13,-8,-12,5
CNC[C@H](O)c1ccc(O)c(O)c1,0.9,-1,-1,78*,9
CCOc1ccc(CCNC(=O)Cn2ccc3ccccc3c2=O)cc1OCC,1,2,6,-12,-4
